Source: PubChem (Broad Institute)
An excerpt weighted towards active compounds, which were near 3.5% of everything screened.
PGC1a acetyl inh: modulators of PGC1a acetylation; U2OS PGC1a acetylation, AlphaScreen anti-acetyl-lysine; with virally co-expressed GCN5 acetyltransferase; inhibition, % at 15.6 µM; actives 0.17% (n = 350,000); AID 651687;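 active = every replicate shows inhibition of at least 40%; inconclusive = mean inhibition at least 40% but some replicate below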;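 also: 0% = neutral control wells and 100% = positive control wells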
FN deposit inh: fibronectin deposition inhibition | inhibition, % at 12.6 µM | actives 0.086% (n = 350,000) | AH1F fibroblasts, Alexa488-fibronectin deposition fluorescence, overnight;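 active = mean inhibition across replicates of 30% or more, regardless of how many single replicates reach that level; inconclusive = mean under 30% yet at least half of replicates reach 30%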;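 also: positive control wells lacked labelled fibronectin entirely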
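Assay system: AH1F fibroblast monolayer, labelled fibronectin deposition. Amount: 10000 cells per well. Also added: labelled fibronectin 24 nM. Compound: single-point pinned compound. Incubation: cell attachment 1 h, compound and FN exposure overnight. Detection: fluorescence after three HBSS washes, excitation 485 nm, emission 525 nm. Read-out: inhibition of fibronectin deposition signal.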
DENV2 CPE: DENV2-induced cell death inhibition; DENV2-infected cells, cytopathic effect rescue, plate reader; CPE inhibition, % at 9.99 µM; actives 1.7% (n = 350,000); in the data active = CPE inhibition above about 20%, passing the limit was not always enough; inconclusive = no clear call, values can overlap the other calls; tested in BHK-21 cells;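 also: 0% = median of neutral control wells and 100% = median of positive control wells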
PglD inh: blocks C. jejuni PglD acetyltransferase activity; purified PglD enzyme, DTNB colorimetric CoA detection; inhibition, % at 12.5 µM; actives 0.098% (n = 360,000); AID 602405; in the data active = inhibition above about 16%, passing the limit was not always enough; inconclusive = no clear call, values can overlap the other calls
Ecoli rRNA inh: inhibitors of bacterial rRNA selective over humanized ribosomes. E. coli WT GFP vs humanized-ribosome RFP mutants, fluorescence, 24 h; active compounds read low; DMSO median 0, no signal -100. GFP signal change (wild-type ribosome), % (test concentration not listed). actives 1.6% (n = 350,000). AID 720706;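 active = significant combined selectivity score with lowered wild-type GFP, culture density cut under 30%, mutant RFP and density less affected; inactive = any of these conditions unmet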
HIV Env fusion: blocks HIV Env-driven cell-cell fusion | HeLa-JRFL Env/CEM21 cell fusion, luciferase | inhibition, % at 12.3 µM | actives 1.1% (n = 360,000);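 active = mean replicate inhibition score of at least 50 and every replicate individually at or above 50; inconclusive = only one of the two criteria met; inactive = mean below 50 and not all replicates reaching 50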;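 also: 0% = plate neutral controls and 100% = maraviroc near 300 nM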
An asterisk follows results filed as active; ? = inconclusive; nt = not tested or not shown; [ ] = dose if it differs, or a comment.

SMILES	PGC1a acetyl inh	FN deposit inh	DENV2 CPE	PglD inh	Ecoli rRNA inh	HIV Env fusion
C=CC(=O)N1C/C(=C/c2ccccc2)C(=O)/C(=C\c2ccccc2)C1	73*	40*	?	nt	-44*	79*
C=CCNC(=O)[C@H]1[C@@H]2C(=O)O[C@@H](c3ccccc3)[C@@H](c3ccccc3)N2[C@@H](c2ccc(OCCO)cc2)[C@]12C(=O)N(C(=O)OCCOC)c1ccc(C#Cc3ccc(OC)cc3)cc12	7	nt	23*	-1	nt	-9[16.7 µM]
C[C@H](CO)N1C[C@H](C)[C@H](CN(C)C(=O)c2ccc(F)cc2)Oc2ncc(C#CCN(C)C)cc2C1=O	-4	nt	35*	-8	4	21[16.7 µM]
CCOC(=O)c1cnc2ccc(OCC)cc2c1NCCN1CCOCC1	-5	nt	-11	-2	-21	-4
CCCCn1c(NC(=O)c2ccccc2Cl)c(C#N)c2nc3ccccc3nc21	3	-5	nt	9	nt	-7
C=CCNC(=O)C1CC1(c1cccc(C)c1)c1cccc(C)c1 (centres undefined)	5	2	-1	-1	-22	5
O=C(c1ccc(Cl)cc1)N1CCN(c2cccc3[nH]ccc23)CC1	nt	6	2	nt	-25*	9
C[C@H](CO)N1C[C@H](C)[C@H](CN(C)Cc2ccc(C(F)(F)F)cc2)OCCCC[C@H](C)Oc2ccc(NC(=O)Nc3ccccc3)cc2C1=O	-7	1	-12	0	-2	73*[16.7 µM]
CN(C)C(=O)C[C@@H]1CC[C@@H](NC(=O)c2ccc(F)cc2)[C@H](CO)O1	17	3	45*	-4	1	5[16.7 µM]
COC(=O)c1cc(NC(=O)c2cc(-c3ccccc3Cl)oc2C(F)(F)F)ccc1N1CCOCC1	-4	4	0	-3	-32*	-6
CCOc1cccc(NC(=O)/C(C#N)=C\c2cn(CC(=O)O)c3ccccc23)c1	-6	0	-5	-19	-29	-18
CC(=O)c1ccc(N(C(=O)Cc2c[nH]c3ccccc23)C(C(=O)NC2CCCCC2)c2cccs2)cc1 (centres undefined)	nt	-6	nt	-5	nt	-52
O=C(C[C@@H]1CC[C@H]2[C@@H](COC[C@@H](O)CN2S(=O)(=O)c2ccc(Cl)cc2)O1)NCCN1CCCC1	-5	-5	23*	1	2	nt
Cc1ccc(S(=O)(=O)Nc2ccc3c(c2)C(=O)N([C@@H](C)CO)C[C@@H](C)[C@@H](CN(C)Cc2ccc4c(c2)OCO4)OCCCC[C@H](C)O3)cc1	nt	-10	-4	1	1	-163[16.7 µM]
C[C@@H]1CCCCO[C@H](CN(C)C(=O)c2ccccc2)[C@@H](C)CN([C@H](C)CO)C(=O)c2cc(NC(=O)Nc3ccc(F)cc3)ccc2O1	-4	nt	32*	4	-4	-18[16.7 µM]
C[C@@H]1CN([C@@H](C)CO)C(=O)c2cc(C#CC(C)(C)O)cnc2O[C@H]1CN(C)Cc1cncnc1	-6	10	64*	3	0	-2[16.7 µM]
CC(C)NC(=O)N(C)C[C@@H]1Oc2ccc(NC(=O)Cn3cnnn3)cc2CC(=O)N([C@H](C)CO)C[C@@H]1C	-7	nt	-9	0	3	8[16.7 µM]
COc1ccc([C@H]2C/C=C\C[C@H](c3ccc4c(c3)OCO4)NC(=O)[C@H](c3ccccc3)CC(=O)N2)c(OC)c1	nt	0	nt	nt	3	nt
CCCC(=O)c1c(C)c2ccccc2n1C	17	-3	nt	-7	nt	-302
CCNC(=O)c1cc2c(c(-c3cccc(-c4ccncc4)c3)n1)[C@@H](CCO)N(S(=O)(=O)CC)C2	4	0	51*	nt	-5	nt
CC(=O)NC(c1cccc(F)c1)c1nc(-c2cccc(C(C)C)c2)cs1 (centres undefined)	100*	7	9	-4	-12	8
Cn1ccc(=O)c2cc([N+](=O)[O-])ccc21	nt	nt	-2	nt	-26*	-2
CCCC#Cc1ccc2c(c1)O[C@H](CN(C)C(=O)C1CCC1)[C@@H](C)CN([C@@H](C)CO)S2(=O)=O	6	-4	5	2	-3	16[16.7 µM]
Cc1ccccc1Oc1ccc(-c2nc(N)nc(N)n2)cc1	2	-11	nt	-2	nt	-27
CCn1c(SCc2ccc(F)cc2)nc2c(c1=O)SCC2	12	6	-4	nt	-31*	14
SMILES	PGC1a acetyl inh	FN deposit inh	DENV2 CPE	PglD inh	Ecoli rRNA inh	HIV Env fusion
CC(=O)Oc1ccccc1Cn1c(C)c(C(=O)NCc2cccc(Cl)c2)sc1=O	nt	1	9	-4	-4	59*
COc1ccc(NC(=O)N(C)C[C@@H]2OCCCC[C@@H](C)Oc3ccc(NS(=O)(=O)c4ccccc4)cc3C(=O)N([C@@H](C)CO)C[C@H]2C)cc1	-4	-7	6	-1	-11	-9[16.7 µM]
CN1CCCN(c2ncnc3scc(-c4ccc(F)cc4)c23)CC1	nt	-11	nt	nt	-6	11
CCCCn1c(N)c(N(CC(C)C)C(=O)c2cccc(S(=O)(=O)N(C)c3ccccc3)c2)c(=O)[nH]c1=O	nt	11	5	3	2	7
Cc1cccc2cc(C#N)c(NCCNC(=O)NC3CCCCC3)nc12	-7	5	nt	3	nt	9
COc1cccc(/C=N/NC(=O)c2[nH]nc3c2CCc2ccccc2-3)c1	-1	10	-4	0	-37*	-235
C[C@H](CO)N1C[C@H](C)[C@H](CN(C)C)Oc2ccc(NC(=O)Nc3cccc4ccccc34)cc2CC1=O	2	nt	35*	-3	-1	nt
Cc1ccc(S(=O)(=O)N(C)C[C@H]2Oc3c(NC(=O)Nc4ccc5c(c4)OCO5)cccc3C(=O)N([C@@H](C)CO)C[C@@H]2C)cc1	2	nt	-2	-3	-3	-3[16.7 µM]
COc1ccc(NC(=O)Nc2ccc3c(c2)CC(=O)N([C@H](C)CO)C[C@@H](C)[C@@H](CN(C)C(=O)NC2CCCCC2)O3)cc1	3	nt	nt	nt	-1	15[16.7 µM]
N#C/C(=C\c1c[nH]c2ccccc12)C(=O)NC1CCCC1	-7	2	?	-12	-35*	-16
CCC(=O)N1C[C@@H](C)[C@@H](OC)CN(C)C(=O)c2ccc(NC(=O)c3cnccn3)cc2OC[C@H]1C	-7	-5	-11	13	0	nt
O=C(COC(=O)c1cc(Cl)ccc1[N+](=O)[O-])Nc1cccc2ccccc12	nt	5	nt	nt	0	-6
CCCCn1c(N)c(N(CC(C)C)C(=O)c2ccc(S(=O)(=O)N(CC)c3ccccc3)cc2)c(=O)[nH]c1=O	-3	4	1	4	6	102*
CCOc1ccc(CC(=O)Nc2cccc(-c3ccc4nnc(C)n4n3)c2)cc1	nt	8	5	-2	-34*	-1
CNc1nc(Oc2cccc(NC(C)=O)c2)c2sccc2n1	5	0	53*	13	8	-24
O=C(c1cc(COc2ccc(F)cc2Cl)on1)N1CCSCC1	5	2	-5	1	-37*	-61
